PMC3227549 (Journal of natural products, 2010)
Entries after “also recorded” stand apart in the source; their conditions may differ.

Legend:
[1] = system: spontaneous Ca2+ oscillations in neocortical neurons; test: Suppression of spontaneous Ca2+ oscillations; type: cell-based, mouse
[2] = system: voltage gated sodium channel (VGSC); test: Sodium influx / activation of VGSC in neocortical neurons; type: cell-based; settings: mouse neocortical neurons
In short: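 Primary neocortical neurons from embryonic day 16 Swiss-Webster mice were trypsin-dissociated, given 10 μM cytosine arabinoside on day 2, then Neurobasal/B-27 serum-free medium, and used at DIV 8–13. Cells were loaded for 1 h at 37 °C with 10 μM SBFI-AM and 0.02% Pluronic F-127, then washed in Locke's buffer. Ex 340/380 nm, em 505 nm, read every 5 s, with 60 s baseline before test compound addition. EC50 by nonlinear logistic regression.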

[3] = system: H-460 human lung adenocarcinoma cells; test: Cytotoxicity to H-460 human lung adenocarcinoma cells; type: cell-based
[4] = system: Neuro-2a mouse neuroblastoma cells; test: Cytotoxicity to Neuro-2a mouse neuroblastoma cells; type: cell-based
[5] = system: brine shrimp; test: Brine shrimp toxicity assay; type: in vivo; settings: pure compound
[6] = system: voltage gated sodium channel (VGSC); settings: cited from earlier work
[7] = system: site 2 of the mammalian VGSC; settings: cited from earlier work

Compound	suppressed spontaneous Ca2+ oscillations, EC50 [1]	stimulated sodium influx, EC50 [2]	H-460 (IC50 μM) [3]	Neuro-2a (IC50 μM) [4]	LC50 in the brine shrimp toxicity assay [5] [nM]	kind of agonism in stimulation of sodium influx in neocortical neurons [6]	inhibition of binding of [3H]batrachotoxin to site 2 of the mammalian VGSC [7]
CCC[C@@H](C)[C@H](O)[C@H](C)[C@@H](O)[C@@H](C)[C@H](Cc1nc(C2=N[C@@](C)(C3=N[C@@](C)(C(=O)N[C@H]([C@@H](O)[C@@H](C)C(=O)OCC)[C@@H](C)CC)CS3)CS2)cs1)OC [Compound 3, hoiamide C]	no significant effects; also recorded: no significant pharmacological activity	no significant effects; also recorded: no significant pharmacological activity	Inactive	Inactive	1300		
CCC[C@@H](C)[C@H](O)[C@H](C)[C@H]1OC(=O)[C@H]([C@@H](C)O)NC(=O)[C@H](C(C)C)OC(=O)[C@H](C)[C@H](O)[C@H]([C@@H](C)CC)NC(=O)[C@@]2(C)CSC(=N2)[C@@]2(C)CSC(=N2)c2csc(n2)C[C@H](OC)[C@@H]1C [Compound 1, hoiamide A]						partial agonist	inhibits the binding
CCC[C@@H](C)[C@H](O)[C@H](C)[C@H]1OC(=O)[C@H]([C@@H](C)O)NC(=O)[C@H]([C@@H](C)CC)OC(=O)[C@H](C)[C@H](O)[C@H]([C@@H](C)CC)NC(=O)[C@@]2(C)CSC(=N2)[C@@]2(C)CSC(=N2)c2csc(n2)C[C@H](OC)[C@@H]1C [Compound 2, hoiamide B]				Inactive			
